This passage reports Activity and IC50 results from ChEMBL document CHEMBL5543124, “Lead Compound Development of SRC-3 Inhibitors with Improved Pharmacokinetic Properties and Anticancer Efficacy” (J Med Chem, 2024).

Calls of active or inactive are those of the source. No cut-off for these calls is given here. Some results are limits rather than exact numbers.

The subject of experiment [1] is LNCaP. Nature of the experiment: Antitumor activity against human LNCaP cells xenografted in SCID mouse assessed as reduction in Ki67 expression at 10 mg/kg,ip administration measured after 4 weeks by immunohistochemical analysis. It counts as functional, organism-based. Summed up:
(§1)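 LNCaP subcutaneous xenograft tumors in SCID mice, collected at the end of 4 weeks of 10 mg/kg ip daily dosing or vehicle. IHC for Ki67 and cleaved caspase 3 run on eight tumors from eight mice, at least five fields each; positive cells counted; mean ± SEM reported.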
In general terms: In xenograft studies the graft and the host belong to different species.

The nature of experiment [2]: Antitumor activity against patient derived MDA-PCa-118b cells xenografted in SCID mouse assessed as reduction in ratio of tumor area to femur area at 10 mg/kg,ip administration measured after 4 weeks by CT imaging analysis. It is filed as functional, Homo sapiens. The arrangement: scale not given: the % may be the effect or the level left. Put shortly: (§2)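 AR-PDX 118b cells (1×10^5) injected via intra-femoral artery in male SCID mice (8–9 weeks). After 2 weeks, 10 mg/kg/day ip or vehicle for 4 weeks (n = 9/group). X-ray imaging every two weeks. At the end, femurs CT-scanned (5 per group) with 3D-reconstruction tumor size, and H&E histology used for tumor/femur area ratio.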

For a further experiment, the system named is PANC-1. Nature of the experiment: Cytotoxicity against human PANC-1 cells assessed as inhibition of cell growth incubated for 72 hrs by MTT assay. It is filed as functional, cell-based. The note with it: PANC-1, 72 h. Summed up: (§3)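 Cells seeded and grown to 70–80% confluence, then exposed for 72 h to a titration series (0.2–1000 nM). Viability read by MTT relative to untreated cells, with 6 replicates per concentration. IC50 fitted with a Hill-slope model.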
(Tetrazolium assays rely on reduction of a dye to a coloured formazan, in cell work by metabolically active cells.)

The test system of experiment [3] is LNCaP. Nature of the experiment: Cytotoxicity against human LNCaP cells assessed as inhibition of cell growth incubated for 72 hrs by MTT assay. It counts as functional, cell-based. Summed up: as §3
Experiment [4] concerns MDA-PCa-118b. Nature of the experiment: Antitumor activity against patient derived MDA-PCa-118b cells xenografted in SCID mouse assessed as reduction in tumor burden in femur at 10 mg/kg,ip administration measured after 4 weeks by CT imaging analysis. It is filed as functional, organism-based. The note with it: Homo sapiens. Summed up: as §2
Experiment [5] has as its system LNCaP. The experiment can be described thus: Antitumor activity against human LNCaP cells xenografted in SCID mouse assessed as reduction in microvascular density at 10 mg/kg,ip administration measured after 4 weeks by immunohistochemical analysis relative to control. The arrangement: scale not given: the % may be the effect or the level left. It counts as functional. Summed up: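 LNCaP xenografts were grown subcutaneously on both flanks of male SCID mice and treated i.p. at 10 mg/kg once daily for 4 weeks, starting 4 weeks after inoculation, with a vehicle control. Tumors were collected at the end of treatment for CD31 immunohistochemistry. Microvascular structures were counted in at least five areas per tumor, using eight tumors from eight mice. Data are mean ± SEM.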

The test system of experiment [6] is LNCaP. Nature of the experiment: Antitumor activity against human LNCaP cells xenografted in SCID mouse assessed as increase in cleaved caspase-3 expression at 10 mg/kg,ip administration measured after 4 weeks by immunohistochemical analysis. It is filed as functional, organism-based. Put shortly: as §1
Experiment [7] concerns LNCaP. The experiment can be described thus: Antitumor activity against human LNCaP cells xenografted in SCID mouse assessed as reduction in tumor growth at 10 mg/kg,ip administration measured after 4 weeks. It is filed as functional. The arrangement: scale not given: the % may be the effect or the level left. Summed up: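 Male SCID mice received 1×10^7 LNCaP cells subcutaneously under the back skin on both sides. Daily i.p. dosing at 10 mg/kg or vehicle began 4 weeks after inoculation and ran for 4 weeks. Tumor length and width were measured weekly, and size was calculated as length × width × width/2.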

Experiment [8] concerns MDA-PCa-118b. The experiment can be described thus: Antitumor activity against patient derived MDA-PCa-118b cells xenografted in SCID mouse assessed as reduction in bone metastasis at 10 mg/kg,ip administration measured after 4 weeks by X-ray imaging analysis. It is filed as functional, organism-based. The note with it: Homo sapiens. Put shortly:
as §2

Another experiment concerns MCF7. Nature of the experiment: Cytotoxicity against human MCF7 cells assessed as inhibition of cell growth incubated for 72 hrs by MTT assay. It counts as functional, cell-based. The note with it: MCF7, 72 h.
The subject of another experiment is BT-474. The experiment can be described thus: Cytotoxicity against human BT-474 cells assessed as inhibition of cell growth incubated for 72 hrs by MTT assay. It is filed as functional, cell-based. As to conditions: BT-474, 72 h. Put shortly:
as §3

Experiment [9] in a line: Antitumor activity against patient derived MDA-PCa-118b cells xenografted in SCID mouse assessed as reduction in femur volume at 10 mg/kg,ip administration measured after 4 weeks by CT imaging analysis. It is filed as functional, Homo sapiens. The arrangement: scale not given: the % may be the effect or the level left. Put shortly: as §2
Experiment [10] relates to LNCaP. The experiment can be described thus: Antitumor activity against human LNCaP cells xenografted in SCID mouse assessed as increase in mouse survival at 10 mg/kg,ip administration measured after 4 weeks. It is filed as functional, organism-based. Put shortly:
(§4)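 LNCaP cells (1×10^7) injected subcutaneously on both flanks of male SCID mice. From 4 weeks post-inoculation, 10 mg/kg ip daily for 4 weeks or vehicle (n = 10 vs 11). Caliper tumor size measured weekly (length × width²/2); survival endpoint at tumor diameter 3 cm.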

The test system of experiment [11] is MDA-PCa-118b. Nature of the experiment: Antitumor activity against patient derived MDA-PCa-118b cells xenografted in SCID mouse assessed as reduction in bone damage at 10 mg/kg,ip administration measured after 4 weeks by X-ray imaging analysis. It counts as functional, organism-based. The note with it: Homo sapiens. Put shortly: as §2
Experiment [12] concerns LNCaP. Nature of the experiment: Antitumor activity against human LNCaP cells xenografted in SCID mouse assessed as reduction in tumor growth at 10 mg/kg,ip administration measured after 1 week. It counts as functional, organism-based. The note with it: time 1.0 weeks. Put shortly:
as §4

The next experiment relates to MDA-MB-468. The experiment can be described thus: Cytotoxicity against human MDA-MB-468 cells assessed as inhibition of cell growth incubated for 72 hrs by MTT assay. It counts as functional, cell-based. As to conditions: MDA-MB-468, 72 h. Put shortly:
as §3

For experiment [13], the system named is LNCaP. The experiment can be described thus: Antitumor activity against human LNCaP cells xenografted in SCID mouse assessed as increase in positive cells of cleaved caspase-3 at 10 mg/kg,ip administration measured after 4 weeks by immunohistochemical analysis. It is filed as functional. Put shortly:
as §1

Experiment [14] has as its system MDA-PCa-118b. Nature of the experiment: Antitumor activity against patient derived MDA-PCa-118b cells xenografted in SCID mouse assessed as reduction in tumor burden in femur at 10 mg/kg,ip administration measured after 4 weeks by hematoxylin and eosin staining based analysis. It is filed as functional, organism-based. As to conditions: Homo sapiens. Summed up: as §2

As a reminder, the IC50 is the concentration needed to halve the response being measured. As to `C/C(=N\N=c1/[nH]c2cc(F)c(F)cc2n1C)c1ncccn1`, the outcome with LNCaP [1], in the experiment on MDA-PCa-118b [4], with LNCaP [6], in the experiment with MDA-PCa-118b [8], in the experiment on LNCaP [10] and in the experiment on MDA-PCa-118b [11] was Active. Also, the result with LNCaP [12] and in the experiment on MDA-PCa-118b [14] was Active. Moreover, the Activity in [2] is on record as more than 50%; in the experiment with LNCaP [5] it was more than 50%; in the experiment on LNCaP [7], more than 65%; in [9], more than 55%; in the experiment with LNCaP [13], 10%. For the same compound, the IC50 in the experiment on PANC-1 turned out to be 8 nM; in the experiment on LNCaP [3] it was 11 nM; in the experiment with MCF7, 3.3 nM; in the experiment with BT-474 it was 1 nM; with MDA-MB-468, 32 nM.
